ChEMBL document CHEMBL3414458, “Discovery of novel 2,5-dioxoimidazolidine-based P2X(7) receptor antagonists as constrained analogues of KN62” (J Med Chem, 2015)
The source made the active and inactive calls. The calls are words filed in the database; no cut-off is given here.

How the values were obtained:
[1] = biological target: T1, P2X purinoceptor 7 (Homo sapiens) (UniProt Q99572); assay: Antagonist activity at P2X7 receptor in LPS/IFN-gamma-differentiated human THP1 cells assessed as inhibition of BzATP-induced IL-1beta release at 1 uM preincubated for 30 mins followed by BzATP induction measured after 30 mins by ELISA relative to control; type: cell-based; details: THP-1
T1 sequence (whole entry): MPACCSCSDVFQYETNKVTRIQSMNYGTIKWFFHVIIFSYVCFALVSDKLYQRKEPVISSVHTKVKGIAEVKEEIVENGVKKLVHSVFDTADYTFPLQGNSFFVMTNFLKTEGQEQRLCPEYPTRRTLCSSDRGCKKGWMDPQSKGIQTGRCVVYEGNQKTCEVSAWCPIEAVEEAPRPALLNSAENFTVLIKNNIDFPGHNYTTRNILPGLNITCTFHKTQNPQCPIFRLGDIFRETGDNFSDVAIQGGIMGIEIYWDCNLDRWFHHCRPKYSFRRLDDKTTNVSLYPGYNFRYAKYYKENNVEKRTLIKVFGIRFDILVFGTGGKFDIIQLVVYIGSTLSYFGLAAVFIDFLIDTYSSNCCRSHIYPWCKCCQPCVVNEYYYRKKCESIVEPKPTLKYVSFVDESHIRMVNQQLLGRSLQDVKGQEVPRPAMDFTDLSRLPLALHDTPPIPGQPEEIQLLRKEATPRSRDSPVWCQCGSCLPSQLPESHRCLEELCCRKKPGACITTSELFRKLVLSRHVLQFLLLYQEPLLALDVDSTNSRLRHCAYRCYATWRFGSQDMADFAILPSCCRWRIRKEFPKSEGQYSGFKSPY
Procedure, shortened: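 LPS-primed THP-1 human monocytes were stimulated with BzATP, and IL-1β release was measured by ELISA. Test compound was given at a single concentration of 1 µM, and results are expressed as percent inhibition of BzATP-induced IL-1β release.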

[2] = biological target: T2, P2X purinoceptor 1 (Mus musculus) (UniProt P51576); assay: Antagonist activity at recombinant mouse P2X1 receptor overexpressed in Xenopus oocytes assessed as inhibition of ATP-induced ion current at 10 uM preincubated for 20 mins followed by ATP induction by two-electrode voltage clamping method relative to control; type: cell-based
T2 sequence (whole entry): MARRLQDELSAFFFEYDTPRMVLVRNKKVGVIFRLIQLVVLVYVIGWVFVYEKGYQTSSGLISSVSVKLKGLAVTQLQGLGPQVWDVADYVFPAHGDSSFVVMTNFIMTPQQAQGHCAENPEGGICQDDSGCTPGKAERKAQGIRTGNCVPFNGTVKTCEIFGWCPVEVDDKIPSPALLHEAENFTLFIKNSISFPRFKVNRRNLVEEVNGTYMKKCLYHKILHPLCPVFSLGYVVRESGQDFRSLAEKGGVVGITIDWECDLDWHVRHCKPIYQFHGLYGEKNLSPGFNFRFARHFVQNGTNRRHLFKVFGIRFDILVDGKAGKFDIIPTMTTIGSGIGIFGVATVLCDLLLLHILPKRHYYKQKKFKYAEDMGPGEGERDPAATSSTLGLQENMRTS
Procedure, shortened: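 Two-electrode voltage clamp on Xenopus oocytes expressing the receptor after cRNA microinjection. Current was evoked by 2 µM ATP, with test compound at 10 µM.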

[3] = biological target: T3, P2X purinoceptor 7 (Rattus norvegicus) (UniProt Q64663); assay: Antagonist activity at P2X7 receptor in neuropathic rat dorsal horn assessed as inhibition of long term potentiation-induced neropathic pain at 20 uM relative to control; details: Dorsal horn of spinal cord
T3 sequence (whole entry): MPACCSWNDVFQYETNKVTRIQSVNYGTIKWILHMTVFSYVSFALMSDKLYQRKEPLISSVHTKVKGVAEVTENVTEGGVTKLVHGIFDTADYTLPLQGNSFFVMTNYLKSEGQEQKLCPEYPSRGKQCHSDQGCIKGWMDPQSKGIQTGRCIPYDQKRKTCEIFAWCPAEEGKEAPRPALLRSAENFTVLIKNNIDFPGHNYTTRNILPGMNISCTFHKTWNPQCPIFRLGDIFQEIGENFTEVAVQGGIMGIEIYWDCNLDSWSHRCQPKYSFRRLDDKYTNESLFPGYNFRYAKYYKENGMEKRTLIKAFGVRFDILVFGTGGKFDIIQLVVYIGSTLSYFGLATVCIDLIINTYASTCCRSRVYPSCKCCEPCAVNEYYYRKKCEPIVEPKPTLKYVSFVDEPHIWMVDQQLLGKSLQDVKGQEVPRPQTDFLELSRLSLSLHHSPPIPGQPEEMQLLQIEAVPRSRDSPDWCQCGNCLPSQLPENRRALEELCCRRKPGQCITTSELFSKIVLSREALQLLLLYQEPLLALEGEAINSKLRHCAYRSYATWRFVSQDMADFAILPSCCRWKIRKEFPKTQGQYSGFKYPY
Procedure, shortened: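 Ex vivo spinal cord preparation: LTP-induced pain signalling recorded in the dorsal horn of neuropathic rats. Pregabalin served as the positive control.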

[4] = test system: Mus musculus; assay: Antiarthritic activity in CII-induced DBA/1J mouse arthritic model assessed as decrease in chronic inflammation at 50 mg/kg, ip measured 10 days post second CII booster by Hematoxylin and eosin staining relative to CII-treated control; type: functional, organism-based; design: dose 50 mg/kg
Procedure, shortened: (§1)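 Mouse type II collagen-induced arthritis; 50 mg/kg dosed by injection. Ankle histology was scored as cumulative arthritis injury scores against the vehicle-treated CII group.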

[5] = test system: Mus musculus; assay: Antiarthritic activity in CII-induced DBA/1J mouse arthritic model assessed as decrease in abcess formation at 50 mg/kg, ip measured 10 days post second CII booster by Hematoxylin and eosin staining relative to CII-treated control; type: functional, organism-based; design: dose 50 mg/kg; procedure, shortened: as §1
[6] = test system: Mus musculus; assay: Antiarthritic activity in CII-induced DBA/1J mouse arthritic model assessed as decrease in fibrosis at 50 mg/kg, ip measured 10 days post second CII booster by Hematoxylin and eosin staining relative to CII-treated control; type: functional, organism-based; design: dose 50 mg/kg; procedure, shortened: as §1
[7] = test system: Mus musculus; assay: Antiarthritic activity in CII-induced DBA/1J mouse arthritic model assessed as decrease in periarticular erosion at 50 mg/kg, ip measured 10 days post second CII booster by Hematoxylin and eosin staining relative to CII-treated control; type: functional, organism-based; design: dose 50 mg/kg; procedure, shortened: as §1
[8] = test system: Mus musculus; assay: Downregulation of iNOS expression in ankle tissue of CII-induced DBA/1J mouse arthritic model at 25 to 50 mg/kg, ip measured 10 days post second CII booster by immunoblot analysis; type: functional, organism-based

In the case of `O=C1NC(=O)N(C2CCN(C(=O)c3ccc(Cl)c(C(F)(F)F)c3)CC2)C1Cc1ccc(OS(=O)(=O)c2cccc3cnccc23)cc1` (racemic), the inhibition [1] is reported as > 95%, the inhibition [2] is reported as 16% and the inhibition [3] is reported as 76%. For the same molecule, the Activity [4] was “Active”, the Activity [5] was “Active” and the Activity [6] was “Active”. For the same molecule, the Activity [7] was “Active” and the Activity [8] was “Active”.
